Data set [1] relates to Mus musculus. Briefly: Decrease in IL-10 level in Balb/c mouse splenocytes infected with Leishmania donovani amastigote forms at 25 mg/kg, ip co-treated with 5 mg/kg, po miltefosine administered for 5 consecutive days measured on day 4 post last treatment by sandwich ELISA relative to control. The class given is functional. The method, boiled down:
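Splenocytes (2×10^6) from treated infected BALB/c mice taken on day 4 or 7 post-treatment. Cultured in phenol-red-free RPMI 1640 with 5 μg/mL soluble L. donovani antigen for 72 h at 37 °C, 5% CO2. Supernatant cytokines measured by sandwich ELISA against a standard curve. Mean ± SD, n = 5 mice per group, three independent experiments.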
On the technique in general: An ELISA detects its analyte on a solid surface through an enzyme-linked reagent.

In data set [2] the test system is Leishmania donovani. Kind of data set: Antileishmanial activity against Leishmania donovani amastigote forms infected in Balb/c mouse assessed as inhibition of parasitic burden in spleen at 50 mg/kg, ip administered for 5 consecutive days measured up to 7 weeks post treatment by Giemsa staining based assay. The class given is functional, organism-based.
Data set [3] deals with Mus musculus. Kind of data set: Increase in iNOS mRNA expression level in Balb/c mouse splenocytes infected with Leishmania donovani amastigote forms at 25 mg/kg, ip cotreated with 5 mg/kg, po miltefosine for 5 consecutive days measured on day 7 post last treatment by RT-PCR assay relative to control. The class given is functional. The method, boiled down: (§1)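 Infected BALB/c mice dosed for 5 consecutive days (test compound i.p. in 8% DMSO, miltefosine oral), n = 5 per group; splenocytes taken day 4 and day 7 post-treatment. Total RNA extracted and iNOS mRNA quantified by real-time PCR, normalized to mouse β-actin, expressed as fold change over uninfected controls.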

Data set [4] concerns Leishmania donovani. Kind of data set: Antileishmanial activity against Leishmania donovani MHOM/IN/80/DD8 promastigote forms harboring luciferase gene at 6.25 to 12.5 uM up to 4 days by Steady-Glo reagent based luminescence assay. Format: functional. The method, boiled down: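 Log-phase luciferase promastigotes at 1.0×10^6 at 24 °C, pH 7.4, given two-fold dilutions from 200 to 6.25 µM. RLU in lysed cultures measured daily for up to 4 days to plot growth curves. Three independent experiments.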

The subject of data set [5] is Leishmania donovani. Briefly: Antileishmanial activity against Leishmania donovani amastigote forms infected in Balb/c mouse assessed as inhibition of parasitic burden in liver at 100 mg/kg, ip administered for 5 consecutive days measured on day 7 post last treatment by Giemsa staining based assay relative to control. Format: functional. The following applies: 168 h.

For data set [6], the system named is Leishmania donovani. Briefly: Antileishmanial activity against Leishmania donovani amastigote forms infected in Balb/c mouse assessed as inhibition of parasitic burden in liver at 200 mg/kg, ip administered for 5 consecutive days measured on day 7 post last treatment by Giemsa staining based assay relative to control. The following applies: Leishmania donovani, ip, 168 h. Format: functional.

Data set [7] concerns Leishmania donovani. Briefly: Antileishmanial activity against Leishmania donovani amastigote forms infected in Balb/c mouse assessed as reduction in liver weight at 12.5 to 200 mg/kg, ip administered for 5 consecutive days. Format: functional, organism-based.
Data set [8] deals with Leishmania donovani. Kind of data set: Antileishmanial activity against Leishmania donovani amastigote forms infected in Balb/c mouse assessed as inhibition of parasitic burden in liver at 25 mg/kg, ip co-treated with 5 mg/kg, po miltefosine administered for 5 consecutive days measured on day 4 and 7 post last treatment by Giemsa staining based assay relative to control. The class given is functional. The method, boiled down: (§2)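 Combination study with seven groups of 5 infected BALB/c mice, including vehicle (8% DMSO i.p.), infected untreated and miltefosine-alone groups. Treatment daily for 5 days, test compound i.p. and miltefosine orally. Mice killed on days 4 and 7 post-treatment; liver and spleen parasite load counted on Giemsa-stained stamp smears and expressed as LDU relative to infected untreated mice. Mean ± SD, n = 5, three independent experiments.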

In data set [9] the test system is Leishmania donovani. Kind of data set: Antileishmanial activity against Leishmania donovani amastigote forms infected in Balb/c mouse assessed as reduction in spleen weight at 12.5 to 200 mg/kg, ip administered for 5 consecutive days co-treated with 5 to 25 mg/kg, po miltefosine. The class given is functional, organism-based.
Data set [10] is described as follows: Selectivity index, ratio of CC50 for mouse J774 cells to IC50 for Leishmania donovani MHOM/IN/80/DD8 amastigote forms infected in mouse J774 cells. The class given is toxicity, cell-based. The following applies: read-out: Ratio CC50/IC50. The method, boiled down: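 CC50: Vero or J774 cells (1×10^5/well) exposed 72 h to seven two-fold dilutions, 500–7.81 μM; MTT 2 h at 37 °C, formazan in DMSO read at 540 nm. IC50: luciferase-expressing Dd8 amastigotes in J774 macrophages (1:8), 72 h, luminescence, four-parameter Hill fit. SI = CC50/IC50, IC50 mean of three experiments.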

Data set [11] has as its system Leishmania donovani. Kind of data set: Antileishmanial activity against Leishmania donovani amastigote forms infected in Balb/c mouse assessed as inhibition of parasitic burden in spleen at 25 mg/kg, ip co-treated with 5 mg/kg, po miltefosine administered for 5 consecutive days measured on day 4 and 7 post last treatment by Giemsa staining based assay relative to control. The class given is functional. Summed up:
as §2

A short description of data set [12]: Cmax in Swiss mouse at 50 mg/kg, po by LC-MS/MS analysis. On the set-up: dose 50 mg/kg, route oral. The class given is ADME, organism-based. Particulars: in vivo.
The nature of data set [13]: AUC (0 to infinity) in Swiss mouse at 50 mg/kg, po by LC-MS/MS analysis. Format: ADME, organism-based. On the set-up: dose 50 mg/kg, route oral, time infinity. The following applies: in vivo.
Data set [14] concerns Mus musculus. Kind of data set: Increase in iNOS mRNA expression level in Balb/c mouse splenocytes infected with Leishmania donovani amastigote forms at 25 mg/kg, ip for 5 consecutive days measured on day 4 post last treatment by RT-PCR assay relative to control. The class given is functional. The method, boiled down:
as §1

Data set [15] concerns Leishmania donovani. Briefly: Induction of mitochondrial membrane potential loss in Leishmania donovani MHOM/IN/80/DD8 promastigote forms at 50 uM after 24 hrs by JC-1 staining based flow cytometry (reference value: 5.02%). The class given is functional.
Data set [16] has as its system Leishmania donovani. Kind of data set: Antileishmanial activity against Leishmania donovani amastigote forms infected in Balb/c mouse assessed as reduction in liver weight at 12.5 to 200 mg/kg, ip administered for 5 consecutive days co-treated with 5 to 25 mg/kg, po miltefosine. The class given is functional, organism-based.
The test system of data set [17] is Mus musculus. Briefly: Restoration of T cell proliferation in Balb/c mouse splenocytes infected with Leishmania donovani amastigote forms at 25 mg/kg, ip co-treated with 5 mg/kg, po miltefosine administered for 5 consecutive days measured on day 7 post last treatment followed by soluble Leishmania donovani promastigote antigen-stimulation for 72 hrs by MTT assay relative to control. The class given is functional. Summed up:
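Splenocytes from treated infected BALB/c mice (day 4 or 7 post-treatment) isolated by Ficoll gradient, plated at 10^5/well in triplicate in phenol red-free RPMI 1640, stimulated with 5 μg/mL SLA for 72 h at 37 °C, 5% CO2. Proliferation read by MTT (0.5 mg/mL), formazan dissolved in DMSO, OD 540 nm.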

Data set [18] can be described thus: Cytotoxicity against mouse J774 cells assessed as reduction in cell viability after 72 hrs by MTT assay. The class given is cell-based. Summed up: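 Vero and J774 cells seeded at 1×10^5 per well for 24 h, then exposed 72 h to seven two-fold dilutions from 500 to 7.81 μM. MTT solution (5 mg/mL stock) added for 2 h at 37 °C, formazan dissolved in DMSO and read at 540 nm. CC50 derived by the Huber and Koella method.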
Background: Tetrazolium assays rely on reduction of a dye to a coloured formazan, in cell work by metabolically active cells.

Active and inactive are the calls of the source. The rule behind the calls is not given here. Bounds are passed on as bounds.

`COc1ccc(C2C3=C(CCC3=O)Nc3c2c(-c2c[nH]c4ccccc24)nn3-c2ccc(Cl)c(Cl)c2)cc1OC` (stereo not drawn): the “inhibition (INH)” value in [1] is listed as 91%; in data set [8] it was above 92%; in [11] it was above 97%. Moreover, the inhibition entry in data set [2] was “Active”. Besides, the “fold change (FC)” value in data set [3] amounted to 8.5; in [14], 4.9; in data set [17], 8.4. Moreover, the outcome in [4], in [7], in data set [9] and in data set [16] was Active. Moreover, the inhibition in vivo (in general, the drop in the measured response relative to a control, in per cent) at 100 mg/kg in [5] is 92.7%. In addition, the inhibition in vivo at 200 mg/kg in data set [6] worked out at 93%. Further, in [10], the selectivity ratio is 101. Also, the concentration in [12] peaked (Cmax) at 4.88 µM. Also, the AUC(0-inf) – broadly, the area under the concentration-time curve extrapolated to infinity – in data set [13] came out at 31.7 µM·h. In data set [15], the Activity amounted to 52.6%. Further, the CC50 – broadly, the concentration giving 50% cytotoxicity – at 72 h in data set [18] is 409 µM.
